In ChEMBL document CHEMBL5107950, “Structure-based design of haloperidol analogues as inhibitors of acetyltransferase Eis from Mycobacterium tuberculosis to overcome kanamycin resistance” (RSC Med Chem, 2021):
≈ marks a conversion by molar mass, not a printed value. Calls of active or inactive are those of the source. The rule behind the calls is not given here.

Columns and labels:
[1] = system: Mycobacterium tuberculosis variant bovis; test: Antibacterial activity against Mycobacterium bovis BCG ATCC 35734 assessed as inhibition of bacterial growth incubated upto 3 weeks hrs by resazurin dye based double-dilution method; type: functional; conditions: BCG ATCC 35734, 504 h
Procedure, shortened: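 Double-dilution broth MIC. Media: M. smegmatis, Mueller-Hinton; M. abscessus, 7H9 + 0.05% Tween80 + 0.4% glycerol; mc²6230, 7H9 + 0.05% tyloxapol, 0.5% glycerol, 10% OADC, 0.2% casamino acids, 24 µg/mL pantothenate; other mycobacteria, 7H9 + 0.05% Tween80, 0.4% glycerol, 10% ADC. Inoculum from agar set to 0.5 McFarland, then diluted 1:100.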

[2] = system: Mycobacterium tuberculosis variant bovis; test: Synergistic antibacterial activity against Mycobacterium bovis BCG ATCC 35734 in presence of spectinomycin by checkerboard assay; type: functional, organism-based
Procedure, shortened: (§1)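 Checkerboard in 96-well plates. Antibiotic two-fold serially diluted along columns, haloperidol derivative two-fold along rows. Bacteria prepared as for the MIC determination. MICs alone and in combination used to calculate FICI. At least duplicate independent trials.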

[3] = system: Mycobacterium tuberculosis variant bovis; test: Antibacterial activity against Mycobacterium bovis BCG ATCC 35734 in presence of clarithromycin by checkerboard assay; type: functional, organism-based; procedure, shortened: as §1
[4] = system: Mycobacterium tuberculosis variant bovis; test: Antibacterial activity against Mycobacterium bovis BCG ATCC 35734 in presence of clofazimine by checkerboard assay; type: functional, organism-based; procedure, shortened: as §1

O=C(CCCN1CCCCC1)c1ccc(F)cc1 [PRIMAPERONE]
MIC [1]: > 62.5 µM

O=C(CCCN1CCC(O)(c2ccc(Br)cc2)CC1)c1ccccc1
MIC [1]: > 62.5 µM

O=C(CCCN1CCC(O)CC1)c1ccc(F)cc1
MIC [1]: > 62.5 µM

Cc1ccc(S(=O)(=O)N2CCC(O)(c3ccc(Cl)cc3)CC2)cc1
MIC [1]: > 62.5 µM

NNC(=O)c1ccncc1 [ISONIAZID]
MIC [1]: ≤ 1 µM

O=C(CCCN1CCC(O)(c2ccc(F)cc2)CC1)c1ccc(Cl)cc1
MIC [1]: > 62.5 µM | Activity [2]: Active | Activity [3]: Active | Activity [4]: Active

O=C(CCCN1CCC(O)(c2ccc(F)cc2)CC1)c1ccc(F)cc1
MIC [1]: > 62.5 µM

CC(C)c1ccc(C(=O)CCCN2CCC(O)(c3ccc(Cl)cc3)CC2)cc1
MIC [1]: 1 µM (≈ 0.4 µg/mL)

COc1ccc(C(=O)CCCN2CCC(O)(c3ccc(F)cc3)CC2)cc1
MIC [1]: > 62.5 µM

O=C(CCCN1CCC(O)(c2ccc(Cl)cc2)CC1)c1ccc(Br)cc1
MIC [1]: > 62.5 µM

O=C(CCCN1CC=C(c2ccc(Cl)cc2)CC1)c1ccc(F)cc1
MIC [1]: 15.6 µM (≈ 5.58 µg/mL)

CC1CCCCN1CCCOc1ccc(F)cc1 (stereo not drawn)
MIC [1]: 3.9 µM (≈ 0.98 µg/mL)

CC(C)(C)c1ccc(C(=O)CCCN2CCC(O)(c3ccc(Cl)cc3)CC2)cc1
MIC [1]: 3.9 µM (≈ 1.61 µg/mL)

CC(=O)CCCN1CCC(O)(c2ccc(Cl)cc2)CC1
MIC [1]: > 62.5 µM

O=C(CCCN1CCC(O)(c2ccccc2)CC1)c1ccc(F)cc1
MIC [1]: > 62.5 µM

O=C(CCCN1CCC(O)(c2ccc(Br)cc2)CC1)c1ccc(F)cc1 [BROMPERIDOL]
MIC [1]: 62.5 µM (≈ 26.3 µg/mL)

CC1CC(C)CN(CCCC(=O)c2ccc(C(C)(C)C)cc2)C1 (stereo not drawn)
MIC [1]: 31.3 µM (≈ 9.88 µg/mL)

O=C(CN1CCC(O)(c2ccc(Cl)cc2)CC1)c1ccc(F)cc1
MIC [1]: > 62.5 µM

O=C(CCCN1CCC(O)(c2ccc(Cl)cc2)CC1)c1ccc(Cl)cc1 [CHLOROHALOPERIDOL]
MIC [1]: 62.5 µM (≈ 24.5 µg/mL) | Activity [2]: Active | Activity [3]: Active | Activity [4]: Active

Cc1ccc(C(=O)CCCN2CCC(O)(c3ccc(Cl)cc3)CC2)cc1
MIC [1]: 15.6 µM (≈ 5.8 µg/mL)

Fc1ccc(OCCCN2CCC(c3ccccc3)CC2)cc1
MIC [1]: > 62.5 µM

O=C(CCCN1CCC(O)(c2ccc(F)cc2)CC1)c1ccccc1
MIC [1]: > 62.5 µM

O=C(CCCN1CCC(O)(c2ccc(Cl)cc2)CC1)c1ccccc1
MIC [1]: 62.5 µM (≈ 22.4 µg/mL)

O=C(CCCN1CCC(c2ccc(Cl)cc2)CC1)c1ccc(F)cc1
MIC [1]: 62.5 µM (≈ 22.5 µg/mL)

O=C(CCCN1CCC(O)(c2ccc(Cl)cc2)CC1)c1ccc(F)cc1 [HALOPERIDOL]
MIC [1]: 62.5 µM (≈ 23.5 µg/mL)

COc1ccc(C(=O)CCCN2CCC(O)(c3ccc(Br)cc3)CC2)cc1
MIC [1]: 62.5 µM (≈ 27 µg/mL)

CCc1ccc(C(=O)CCCN2CCC(O)(c3ccc(Cl)cc3)CC2)cc1
MIC [1]: 2 µM (≈ 0.772 µg/mL)

O=C(CCCN1CCC(O)(c2ccc(Br)cc2)CC1)c1ccc(Br)cc1
MIC [1]: > 62.5 µM

CC(C)(C)c1ccc(C(=O)CCCN2CCC(O)(c3ccc(Br)cc3)CC2)cc1
MIC [1]: 3.9 µM (≈ 1.79 µg/mL)

CC1CC(C)CN(CCCOc2ccc(F)cc2)C1 (stereo not drawn)
MIC [1]: 15.6 µM (≈ 4.14 µg/mL)

O=C(CCCN1CCC(O)(c2ccc(Br)cc2)CC1)c1ccc(Cl)cc1
MIC [1]: 15.6 µM (≈ 6.81 µg/mL) | Activity [2]: Active | Activity [3]: Active | Activity [4]: Active

O=C(CCCN1CCC(O)(c2ccc(F)cc2)CC1)c1ccc(Br)cc1
MIC [1]: 62.5 µM (≈ 26.3 µg/mL)

COc1ccc(C(=O)CCCN2CCC(O)(c3ccc(Cl)cc3)CC2)cc1
MIC [1]: > 62.5 µM

CC(C)(C)c1ccc(C(=O)CCCN2CCC(O)(c3ccc(F)cc3)CC2)cc1
MIC [1]: 15.6 µM (≈ 6.2 µg/mL)
